Usually inhibition stands for the drop in the measured response relative to a control, in per cent. Usually pIC50 stands for the IC50 on a negative log10 scale, so that one unit is a factor of ten. A lower pIC50 goes with a high IC50.

Here are results for one compound from ChEMBL document CHEMBL3044834, “Novel protoporphyrinogen oxidase inhibitors: 3H-pyrazolo[3,4-d][1,2,3]triazin-4-one derivatives” (J Agric Food Chem, 2008).

SMILES strings stand for the structures. pIC50: −log10 of the molar value.

The test system of assay [1] is Digitaria sanguinalis. The assay is described as follows: Herbicidal activity against Digitaria sanguinalis (hairy crabgrass) assessed as inhibition of fresh weed plant weight at 45 g/ha using pre-emergence treatment protocol. The assay is classed as functional.
Assay [2] concerns Brassica rapa subsp. oleifera. The assay is described as follows: Herbicidal activity against Brassica rapa subsp. oleifera assessed as inhibition of fresh weed plant weight at 22.5 g/ha using pre-emergence treatment protocol. In kind it is functional.
Assay [3] concerns Brassica rapa subsp. oleifera. Put plainly: Herbicidal activity against Brassica rapa subsp. oleifera assessed as inhibition of fresh weed plant weight at 187.5 g/ha using pre-emergence treatment protocol. The assay is classed as functional.
Assay [4] deals with Echinochloa crus-galli. The assay is described as follows: Herbicidal activity against Echinochloa crus-galli (barnyard grass) assessed as inhibition of fresh weed plant weight at 93.75 g/ha using pre-emergence treatment protocol. In kind it is functional.
For assay [5], the system named is Amaranthus retroflexus. The assay is described as follows: Herbicidal activity against Amaranthus retroflexus assessed as inhibition of fresh weed plant weight at 93.75 g/ha using pre-emergence treatment protocol. In kind it is functional.
The subject of assay [6] is Digitaria sanguinalis. The assay is described as follows: Herbicidal activity against Digitaria sanguinalis (hairy crabgrass) assessed as inhibition of fresh weed plant weight at 187.5 g/ha using pre-emergence treatment protocol. In kind it is functional.
Assay [7] deals with Amaranthus retroflexus. The assay is described as follows: Herbicidal activity against Amaranthus retroflexus assessed as inhibition of fresh weed plant weight at 45 g/ha using pre-emergence treatment protocol. In kind it is functional.
Assay [8] has as its system Amaranthus retroflexus. Put plainly: Herbicidal activity against Amaranthus retroflexus assessed as inhibition of fresh weed plant weight at 22.5 g/ha using pre-emergence treatment protocol. In kind it is functional.
Assay [9] deals with Digitaria sanguinalis. The assay is described as follows: Herbicidal activity against Digitaria sanguinalis (hairy crabgrass) assessed as inhibition of fresh weed plant weight at 22.5 g/ha using pre-emergence treatment protocol. In kind it is functional.
Assay [10] relates to Amaranthus retroflexus. Put plainly: Herbicidal activity against Amaranthus retroflexus assessed as inhibition of fresh weed plant weight at 187.5 g/ha using pre-emergence treatment protocol. In kind it is functional.
Assay [11] concerns Brassica rapa subsp. oleifera. Put plainly: Herbicidal activity against Brassica rapa subsp. oleifera assessed as inhibition of fresh weed plant weight at 45 g/ha using pre-emergence treatment protocol. In kind it is functional.
For assay [12], the system named is Digitaria sanguinalis. Put plainly: Herbicidal activity against Digitaria sanguinalis (hairy crabgrass) assessed as inhibition of fresh weed plant weight at 93.75 g/ha using pre-emergence treatment protocol. In kind it is functional.
The target in assay [13] is T1, Protoporphyrinogen IX oxidase (Zea mays, UniProt Q9M629).
T1 sequence (Q9M629 whole entry): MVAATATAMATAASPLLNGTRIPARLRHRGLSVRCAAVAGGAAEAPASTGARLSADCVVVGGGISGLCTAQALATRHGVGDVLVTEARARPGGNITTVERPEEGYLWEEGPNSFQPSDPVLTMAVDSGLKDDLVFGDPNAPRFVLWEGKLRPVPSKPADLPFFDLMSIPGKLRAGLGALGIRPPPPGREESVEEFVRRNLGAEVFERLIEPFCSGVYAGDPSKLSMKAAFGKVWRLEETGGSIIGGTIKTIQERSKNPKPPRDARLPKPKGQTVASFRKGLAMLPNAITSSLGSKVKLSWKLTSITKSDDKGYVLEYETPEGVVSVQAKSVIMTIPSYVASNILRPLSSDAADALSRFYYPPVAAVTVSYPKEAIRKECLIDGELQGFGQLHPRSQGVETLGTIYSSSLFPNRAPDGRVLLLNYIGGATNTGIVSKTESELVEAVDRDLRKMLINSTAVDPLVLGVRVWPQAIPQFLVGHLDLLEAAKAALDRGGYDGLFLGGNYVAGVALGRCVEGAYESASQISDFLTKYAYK
Put plainly: Inhibition of protoporphyrinogen oxidase in Zea mays (maize) seedlings leaves etioplasts using protoporphyrinogen IX incubated for 30 min by fluorescence spectroscopy.

In assay [14] the test system is Echinochloa crus-galli. The assay is described as follows: Herbicidal activity against Echinochloa crus-galli (barnyard grass) assessed as inhibition of fresh weed plant weight at 45 g/ha using pre-emergence treatment protocol. The assay is classed as functional.
Assay [15] concerns Echinochloa crus-galli. The assay is described as follows: Herbicidal activity against Echinochloa crus-galli (barnyard grass) assessed as inhibition of fresh weed plant weight at 22.5 g/ha using pre-emergence treatment protocol. In kind it is functional. The method in brief:
(§1)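 Test compounds made up as emulsions by dissolving in 100 µL N,N-dimethylformamide, then adding a little Tween 20 and water. For post-emergence, weed seedlings at one leaf and one stem were sprayed at the same rates as the pre-emergence test. Fresh weight was recorded 15 days after treatment and expressed as percent inhibition versus controls. All treatments were run in triplicate.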

Assay [16] relates to Echinochloa crus-galli. Put plainly: Herbicidal activity against Echinochloa crus-galli (barnyard grass) assessed as inhibition of fresh weed plant weight at 187.5 g/ha using pre-emergence treatment protocol. In kind it is functional. The method in brief: as §1
In assay [17] the test system is Brassica rapa subsp. oleifera. The assay is described as follows: Herbicidal activity against Brassica rapa subsp. oleifera assessed as inhibition of fresh weed plant weight at 93.75 g/ha using pre-emergence treatment protocol. The assay is classed as functional.

Take `C#CCN1C(=O)COc2cc(F)c(N3C(=O)C4=C(CCCC4)C3=O)cc21` [FLUMIOXAZIN]: the inhibition at 45 g/ha in the assay with Digitaria sanguinalis [1] was 100%; with Amaranthus retroflexus [7] it was 100%; in assay [11], 100%; in the assay on Echinochloa crus-galli [14], 71.4%. In addition, the inhibition at 22.5 g/ha in assay [2] was 92.6%; in the assay on Amaranthus retroflexus [8], 100%; in the assay on Digitaria sanguinalis [9], 85.4%; in the assay on Echinochloa crus-galli [15], 40.9%. The inhibition at 187.5 g/ha (in [3]; with Digitaria sanguinalis [6]; in the assay with Amaranthus retroflexus [10]; in the assay on Echinochloa crus-galli [16]) was 100% throughout. For the same compound, the inhibition at 93.75 g/ha (in the assay on Echinochloa crus-galli [4]; in the assay with Amaranthus retroflexus [5]; in the assay on Digitaria sanguinalis [12]; in assay [17]) was 100% each time. The compound further had a negative logarithm of the IC50 (pIC50) in [13] of 8.49.
